H9c2 TAG inh: triacylglycerol accumulation inhibition; 0.66% of 230,000 active; H9c2 cells, Nile Red lipid (TAG) fluorescence; cells loaded with 200 µM oleic acid; AID 651582; inhibition, % at 12.5 µM;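 active means pattern-corrected inhibition of lipid staining of at least 50% with the nuclear-stain viability signal not falling by more than 50%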
MC4R barr agon: human MC4R agonism via beta-arrestin; U2OS MC4R beta-arrestin complementation, luminescence; percent of melanotan II response, DMSO zero; 0.98% of 360,000 active; activation, % at 8.9 µM;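 active means activation above a per-plate cutoff, the mean activation of sample wells on that plate plus 3 SD, cut at about 8% in these data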
Target sequence (P32245 whole entry, looked up): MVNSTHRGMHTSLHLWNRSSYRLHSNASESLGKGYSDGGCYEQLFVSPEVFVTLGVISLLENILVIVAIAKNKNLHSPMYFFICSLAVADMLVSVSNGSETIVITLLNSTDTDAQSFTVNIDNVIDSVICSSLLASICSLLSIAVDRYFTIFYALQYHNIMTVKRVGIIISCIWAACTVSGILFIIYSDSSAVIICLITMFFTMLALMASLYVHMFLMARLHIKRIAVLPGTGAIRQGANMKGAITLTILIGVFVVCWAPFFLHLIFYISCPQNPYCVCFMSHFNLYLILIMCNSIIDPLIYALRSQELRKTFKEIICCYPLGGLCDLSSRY
MC4R antag cAMP: human MC4R antagonism in cAMP assay; MC4R-expressing cells, MTII-stimulated cAMP, LANCE TR-FRET; inhibition, % at 6.5 µM; 0.48% of 360,000 active; AID 540295;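 active means inhibition above its plate's cutoff, the mean of tested wells on that plate plus 3 SD, cut at about 29% in these data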
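material = U2OS cells stably expressing human melanocortin 4 receptor (MC4R) | also added = Melanotan II challenge | dosing = single nominal compound dose of 6.5 µM | detection = TR-FRET with Eu-cAMP and labeled anti-cAMP, 671 nm | replication = singlicate | timing = compound 30 min, challenge 1 h, detection 1 h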
Efflux pump mplx: inhibitors of Candida antifungal efflux pumps expressed in yeast | inhibition, % at 10 µM | S. cerevisiae Candida pump triplex, Nile Red efflux | 0.44% of 330,000 active;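 active means plate passing quality check with inhibition over a set limit, or well fluorescence over plate mean plus 4 SD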;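 further: Nile Red retained in pooled yeast measured as flow cytometry median fluorescence; higher means more Nile Red kept so more efflux inhibition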
GalR3 antag: blocks the human galanin receptor 3; O60755; HEK293 GalR3-CNG cAMP membrane potential fluorescence; galR3 body fused to GalR1 C-terminus; inhibition, % at 3 µM; 0.44% of 360,000 active; AID 651719;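 active means inhibition above the screen-wide average plus 3 SD, cut at about 13% in these data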;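 further: forskolin and galanin both at EC90 stimulate the cells; cAMP rise reported by CNG channel membrane potential dye signal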
Target sequence (O60755 1-299 limits assumed): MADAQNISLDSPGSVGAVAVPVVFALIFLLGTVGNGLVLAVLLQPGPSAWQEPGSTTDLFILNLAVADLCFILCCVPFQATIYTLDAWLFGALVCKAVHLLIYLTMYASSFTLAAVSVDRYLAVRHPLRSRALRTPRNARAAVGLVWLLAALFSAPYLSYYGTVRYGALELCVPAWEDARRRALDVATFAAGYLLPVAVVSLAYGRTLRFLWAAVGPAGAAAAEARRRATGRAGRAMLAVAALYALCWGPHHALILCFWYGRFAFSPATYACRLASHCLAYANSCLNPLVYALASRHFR
Calb FLC: affects C. albicans growth with fluconazole; 0.57% of 300,000 active; growth inhibition, % (test concentration not listed); AID 1979; C. albicans CaCi-2 + fluconazole, Alamar Blue growth, 48 h;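 active means growth inhibition above about 58% in most replicates, limit read from the data, passing the limit was not always enough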;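 further: all wells also contain fluconazole at 8 µg/ml as a sub-toxic cotreatment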
cAMP nonselect: nonselective cAMP signaling inhibitor, MC4R antagonist counter-screen; shares compounds with MC4R antag cAMP; 26% of 1,600 active; parental U2OS, forskolin cAMP, LANCE TR-FRET; inhibition, % at 6.5 µM;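 active means mean inhibition over triplicates above the low-control well mean plus 3 SD, set per campaign, cut at about 13% in these data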;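 further: signal is single emission at 671 nm which falls as cellular cAMP rises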
MC4R cAMP antag: human MC4R cAMP antagonism confirmation. shares compounds with MC4R antag cAMP. MC4R-expressing cells, MTII-stimulated cAMP, TR-FRET. inhibition, % at 6.5 µM. 27% of 1,600 active. AID 602195; in the data active means inhibition above about 29%
Large screens that a line does not name were inactive (follow-up assays come after a bar, where shown). An excerpt weighted towards active compounds, which were near 2.9% of everything screened.

CCc1[nH]nc2c1C(c1cccnc1)C(C#N)=C(N)O2 (configuration not stated)	none
Cc1ccc(CNC(=O)c2nc3nc(C)cc(C)n3n2)cc1	none
C=CCNC(=S)N(C)[C@H]1C[C@H]2c3cc(-c4ccccc4C)ccc3CCN2C[C@H]1[C@H](C)O	none (no result: H9c2 TAG inh, MC4R barr agon, MC4R antag cAMP, Efflux pump mplx, Calb FLC)
CCN(CC)c1ccc2c(c1)oc(=O)c1c(Cl)cc(=O)oc12	MC4R antag cAMP 30 (no result: H9c2 TAG inh, GalR3 antag) | cAMP nonselect inactive | MC4R cAMP antag inactive
Cc1noc(C)c1COC(=O)c1cnc(Cl)c(Cl)c1	MC4R antag cAMP 30 | cAMP nonselect inactive | MC4R cAMP antag 33
CCOc1ccc(C(=O)NCC(=O)OC2CCOC2=O)cc1OCC (configuration not stated)	MC4R antag cAMP 32 | cAMP nonselect 16 | MC4R cAMP antag inactive
COc1ccc2cc(C[C@@H]3CC[C@@H](CO)O3)ccc2c1	none (no result: Calb FLC)
O=C(Nc1ccccc1F)C1CCN(C(=O)NCc2ccccc2)CC1	none (no result: H9c2 TAG inh)
O=C(Cc1cccc2ccccc12)N/N=C/c1ccncc1	none
CCCCCCC12Cc3cc(OC)c(OC)cc3C(O1)C1=C(O2)C(C)(C)CCC1=O (configuration not stated)	none (no result: H9c2 TAG inh, MC4R barr agon, MC4R antag cAMP, Efflux pump mplx, Calb FLC)
Cc1ccc(-n2ncc3c(SCc4cccc(C)c4)ncnc32)cc1	none (no result: H9c2 TAG inh)
COc1cc(C)ccc1S(=O)(=O)NC(=O)C1(C)CCN1C(=O)Cc1ccc(Cl)cc1Cl (configuration not stated)	none (no result: Efflux pump mplx, Calb FLC)
Cc1ccc(Cn2ncc(Cl)c(Cl)c2=O)cc1	MC4R antag cAMP 49 (no result: H9c2 TAG inh) | cAMP nonselect 33 | MC4R cAMP antag 50
S=c1[nH]c(-c2ccccc2)cn1/N=C/c1cccc2ccccc12	MC4R antag cAMP 29 | cAMP nonselect inactive | MC4R cAMP antag inactive
COC(=O)c1ccc(N2CCN(CC(=O)c3ccc(C)cc3)CC2)c([N+](=O)[O-])c1	none
COC(=O)C(CC(C)C)NC(=O)/C=C/c1ccc(Cl)cc1 (configuration not stated)	MC4R antag cAMP 35 | cAMP nonselect inactive | MC4R cAMP antag inactive
CN(C(=O)COC(=O)CNC(=O)c1ccc(Cl)cc1Cl)c1ccccc1	MC4R antag cAMP 30 | cAMP nonselect inactive | MC4R cAMP antag inactive
CC(Sc1nnc(NC2CCCCC2)s1)C(=O)Nc1ccc2c(c1)C(=O)c1ccccc1C2=O (configuration not stated)	MC4R antag cAMP 30 (no result: H9c2 TAG inh) | cAMP nonselect inactive | MC4R cAMP antag inactive
Cc1cc2c(nc1C)CCCN2S(=O)(=O)c1ccccc1	none (no result: H9c2 TAG inh, MC4R barr agon, MC4R antag cAMP, Efflux pump mplx, Calb FLC)
COc1cc(OC)cc(C(=O)Nc2nc3ccc(S(C)(=O)=O)cc3s2)c1	MC4R antag cAMP 33.9 (no result: H9c2 TAG inh) | cAMP nonselect inactive | MC4R cAMP antag inactive
O=C(CSc1n[nH]c(-c2ccccc2O)n1)N1CCOCC1	MC4R antag cAMP 30 | cAMP nonselect inactive | MC4R cAMP antag inactive
Cn1c(-c2ccccc2)n[nH]c1=S	MC4R antag cAMP 33 | cAMP nonselect inactive | MC4R cAMP antag inactive
CCOC(=O)c1cnc2ccc(OCC)cc2c1NCc1ccccc1OC	MC4R antag cAMP 48 (no result: H9c2 TAG inh) | cAMP nonselect 16 | MC4R cAMP antag 48
Cc1ccc(C)c(NC(=O)CCC(=O)N/N=C/c2ccc3c(c2)OCO3)c1	MC4R antag cAMP 31 (no result: H9c2 TAG inh) | cAMP nonselect inactive | MC4R cAMP antag inactive
Cc1ncn(-c2ccc(C(=O)Oc3ccccc3)cn2)n1	MC4R antag cAMP 29 | cAMP nonselect inactive | MC4R cAMP antag inactive
CC(NC(=O)Cc1ccccc1)C(=O)O (configuration not stated)	none (no result: Calb FLC)
C=CC(=O)N1C/C(=C/c2ccc(Cl)cc2)C(=O)/C(=C\c2ccc(Cl)cc2)C1	MC4R antag cAMP 45 (no result: Efflux pump mplx, Calb FLC) | cAMP nonselect 22 | MC4R cAMP antag inactive
O=C(CSc1nccc(=O)[nH]1)Nc1cccc2ccccc12	none (no result: H9c2 TAG inh)
CCc1cc2ccc(OC)cc2nc1SCC(=O)N1CCN(C(=O)c2ccco2)CC1	MC4R antag cAMP 34 | cAMP nonselect inactive | MC4R cAMP antag inactive
O=C(COc1ccccc1[N+](=O)[O-])OCC(=O)c1ccc(Br)s1	MC4R antag cAMP 45 (no result: Calb FLC) | cAMP nonselect 14 | MC4R cAMP antag 38
COc1ccc(NC(=O)Nc2ccccc2SC)c(OC)c1	MC4R antag cAMP 34 | cAMP nonselect inactive | MC4R cAMP antag inactive
CCN(CC(=O)Nc1cccc(OC)c1)C(=O)C1CC(=O)N(Cc2ccccc2Cl)C1 (configuration not stated)	none (no result: Efflux pump mplx, Calb FLC)
O=C(Nc1ccc(F)c(Cl)c1)C1Cc2c(-c3ccco3)ccnc2O1 (configuration not stated)	none (no result: Efflux pump mplx, Calb FLC)
O=C(Nc1cc(S(=O)(=O)N2CCCCC2)ccc1Cl)c1ccccc1NS(=O)(=O)c1ccc(F)cc1	MC4R antag cAMP 30.6, Calb FLC inconclusive (no result: H9c2 TAG inh) | cAMP nonselect inactive | MC4R cAMP antag inactive
COC(=O)C1=C(C(=O)OC)SC2(S1)C(C(=O)OC)=C(C(=O)OC)SC1=C2c2cccc(C)c2NC1(C)C	MC4R antag cAMP 41 (no result: H9c2 TAG inh) | cAMP nonselect inactive | MC4R cAMP antag 45
CCOC(=O)CSc1ccc(-c2nc3cc(C)c(C)cc3[nH]2)cn1	MC4R antag cAMP 34 | cAMP nonselect inactive | MC4R cAMP antag inactive
CCCCC(=O)NC(c1ccc(C(C)C)cc1)c1ccc2cccnc2c1O (configuration not stated)	none (no result: H9c2 TAG inh)
CCN(C(=O)COC(=O)c1ccc(S(=O)(=O)N2CCCc3ccccc32)cc1)C1CCS(=O)(=O)C1 (configuration not stated)	MC4R antag cAMP 30 | cAMP nonselect inactive | MC4R cAMP antag inactive
CC(N)=Nc1ccc([N+](=O)[O-])cc1	none
Cc1ccc(C)c(S(=O)(=O)NCC(=O)OCC(=O)Nc2sccc2C(N)=O)c1	MC4R antag cAMP 49.0 (no result: Efflux pump mplx, Calb FLC) | cAMP nonselect 13.4 | MC4R cAMP antag 32.9
CCCCNc1c(-c2ccc(OC)c(SC3CCCCC3)c2)nc2cnccn12	MC4R antag cAMP 32 (no result: GalR3 antag) | cAMP nonselect inactive | MC4R cAMP antag inactive
O=C(Nc1ccccc1)c1cc(C2CCCN(C(=O)c3cccs3)C2)on1 (configuration not stated)	none (no result: Efflux pump mplx, Calb FLC)
CN(C(=O)c1cccc(NC(=O)Cc2ccc(NC(=O)C3CCN(C(=O)C4CCC4)CC3)cc2)c1)C1CC1	none (no result: Efflux pump mplx, Calb FLC)
COc1cccc2[nH]c3c(N4CC(C)CC(C)C4)ncnc3c12 (configuration not stated)	none (no result: H9c2 TAG inh, MC4R barr agon, MC4R antag cAMP, Efflux pump mplx, GalR3 antag)
COC(=O)C1=C(C)N(C)C(=NCc2cc(OC)c(OC)c(OC)c2)NC1c1cccc(Cl)c1 (configuration not stated)	none (no result: H9c2 TAG inh, MC4R barr agon, MC4R antag cAMP, Efflux pump mplx, Calb FLC)
COC(=O)c1c(NC(=O)/C=C/C(=O)O)sc(C)c1-c1ccc(C)cc1	none
NC(CCC(=O)NC(CS)C(=O)NCC(=O)O)C(=O)O (configuration not stated)	none (no result: Efflux pump mplx, GalR3 antag, Calb FLC)
O=C(OC1CCOC1=O)c1cc(Cl)ccc1[N+](=O)[O-] (configuration not stated)	none (no result: H9c2 TAG inh)

Screening data deposited in PubChem by several laboratories.
